In assay [1] the test system is ScN2a. The assay is described as follows: Antiprion activity in mouse ScN2a cells assessed as inhibition of PrPSc formation at 17 uM after 3 days by dot blot assay relative to control. In kind it is cell-based.
Assay [2] can be described thus: Inhibition of mouse recombinant alexa fluor 488-labeled PrPC expressed in Escherichia coli BL21(DE3) RIL assessed as inhibition of association with PrPSc measured for 10 secs by SIFT-based confocal microscopy. As to conditions: for pEC50: read-out: EC50. In short, it runs like this:
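SIFT assay: Alexa-488-labelled mouse rPrP and Alexa-647-labelled L42 antibody (each about 2–6 nM) were mixed with diluted human PrPSc and compound in 20 mM potassium phosphate pH 6 with 0.1% Nonidet P40. Dilution series 0.1–100 µM. Read by dual-colour confocal FIDA as 2D intensity histograms, with cut-offs set from controls. EC50 is half-maximal inhibition of rPrP binding to PrPSc.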

The subject of assay [3] is ScN2a. Kind of assay: Antiprion activity in mouse ScN2a cells assessed as reduction in PrPSc level at 20 uM after 3 days by dot blot assay relative to control. In kind it is cell-based. Set-up: scale not given: the % may be the effect or the level left. In short, it runs like this:
(§1)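 Compound was added at a final 20.0 or 2.0 µM, then incubated 3 days (ScN2a at 37 °C, SMB at 35 °C). Lysates were dot-blotted to PVDF, treated with proteinase K (25 µg/ml, 90 min, 37 °C) and denatured with guanidinium thiocyanate. PrPres was probed with rabbit 1023 antiserum and detected by ECL. Signal is relative to untreated control (100%), from three independent experiments.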

The test system of assay [4] is ScN2a. The assay is described as follows: Antiprion activity in mouse ScN2a cells assessed as reduction in PrPSc level at 2 uM after 3 days by dot blot assay relative to control. Set-up: scale not given: the % may be the effect or the level left. In kind it is cell-based. In outline: as §1
The subject of assay [5] is SMB. Kind of assay: Antiprion activity in mouse SMB cells assessed as reduction in PrPSc level at 20 uM after 3 days by dot blot assay relative to control. In kind it is cell-based. Set-up: scale not given: the % may be the effect or the level left. In short, it runs like this: as §1
Assay [6] relates to SMB. Kind of assay: Antiprion activity in mouse SMB cells assessed as reduction in PrPSc level at 2 uM after 3 days by dot blot assay relative to control. Set-up: scale not given: the % may be the effect or the level left. The format is cell-based. In short, it runs like this:
as §1

Assay [7] is described as follows: Antiprion activity in mouse ScN2a cells assessed as reduction in PrPSc level after 3 days by dot blot assay relative to control. To be noted: 72 h. In kind it is cell-based.
Assay [8] can be described thus: Antiprion activity in mouse SMB cells assessed as reduction in PrPSc level after 3 days by dot blot assay relative to control. To be noted: 72 h. The format is cell-based.

Each structure is given as a SMILES string. pEC50: −log10 of the molar value. Activity calls are given as the source filed them.

For the molecule `CCCCCCCC/C=C\CCCCCCCOCC(C[N+](C)(C)CCNC(=O)C(CCCNCCCN)NCCCN)OCCCCCCC/C=C\CCCCCCCC` (stereo unspecified), the inhibition result in assay [1] was “Active”.

As usually defined, the pEC50 is the negative decadic logarithm of the EC50, by convention in mol/L. Take `CCCCNC(=O)c1cc(NC(=O)CN2CCCC2)ccc1Oc1ccccc1C(F)(F)F`: the pEC50 in assay [2] was 4.60; in assay [7] it was 5.85; in assay [8] it was 4.78. Further, the Activity in assay [3] was determined as 15%; in assay [4] it was 16%; in assay [5], 54%; in assay [6] it was 61%.

Turning to `CCCCNC(=O)c1cc(NC(=O)CN2CCCCC2)ccc1Oc1ccc(C(C)C)cc1`, the pEC50 in assay [2] was 4.82; in assay [7], 5.65; in assay [8], 4.86. For the same molecule, the Activity in assay [3] was 13%; in assay [4], 43%; in assay [5] it was 46%; in assay [6], 72%.

In the case of `CCCCNC(=O)c1cc(NC(=O)CN2CCCCC2)ccc1OC(C)C`, the EC50 entry in assay [2] was “Not Active”. The Activity was determined as 29% in assay [3], 78% in assay [4], 72% in assay [5] and 58% in assay [6]. In addition, the pEC50 was 5.16 in assay [7] and 3.79 in assay [8].

`CCCCNC(=O)c1cc(NC(=O)CN2CCCC2)ccc1OC(C)C`: the EC50 entry in assay [2] is “Not Active”. Besides, the Activity in assay [3] turned out to be 24%; in assay [4] it was 42%; in assay [5] it was 48%; in assay [6] it was 59%. The pEC50 is 5.56 in assay [7] and 4.97 in assay [8].

As for `CCCCNC(=O)c1cc(NC(=O)CN2CCCCC2)ccc1Oc1ccccc1`, the pEC50 in assay [2] was 3.70; in assay [7] it was 5.41; in assay [8], 3.30. Moreover, the Activity in assay [3] came to 30%; in assay [4] it was 50%; in assay [5] it was 75%; in assay [6], 65%.

The values above are taken from ChEMBL document CHEMBL2062371, “Synthesis of benzamide derivatives and their evaluation as antiprion agents” (Bioorg Med Chem, 2012).
